# From publication PMC4384654 (ChemMedChem, 2014)
# Columns and labels:
# [1] = biological target: T1, FAAH prepared from rat brain homogenates (Rattus norvegicus, UniProt P97612); test: In vitro rat FAAH radiometric assay; type: biochemical; conditions: read-out: r-FAAH IC50; rat brain homogenate, mean ± SEM (n=3)
# T1 sequence (P97612 1-579): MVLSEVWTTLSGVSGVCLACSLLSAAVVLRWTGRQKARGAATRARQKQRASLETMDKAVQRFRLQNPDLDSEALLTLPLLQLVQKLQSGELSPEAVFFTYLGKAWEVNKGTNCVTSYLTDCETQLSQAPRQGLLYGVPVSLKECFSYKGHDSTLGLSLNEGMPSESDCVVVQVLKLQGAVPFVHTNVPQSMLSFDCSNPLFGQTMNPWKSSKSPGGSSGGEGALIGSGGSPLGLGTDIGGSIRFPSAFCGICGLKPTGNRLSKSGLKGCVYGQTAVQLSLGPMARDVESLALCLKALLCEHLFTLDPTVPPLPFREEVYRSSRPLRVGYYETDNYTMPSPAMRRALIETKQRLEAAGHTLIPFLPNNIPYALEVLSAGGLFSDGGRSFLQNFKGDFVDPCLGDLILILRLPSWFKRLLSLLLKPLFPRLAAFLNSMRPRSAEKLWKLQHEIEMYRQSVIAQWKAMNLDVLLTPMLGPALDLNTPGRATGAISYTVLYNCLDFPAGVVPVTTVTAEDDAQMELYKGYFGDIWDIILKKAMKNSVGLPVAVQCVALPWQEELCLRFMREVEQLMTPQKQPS
# [2] = In vitro rat plasma stability assay; type: in vitro ADME; conditions: 37 °C, 1.0 μM
# Method in brief: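 Test compound at 1.0 µM final was incubated at 37 °C in rat plasma (prewarmed 30 min) containing 10% DMSO. Samples at 0, 30, 60, 120, 240, 360 and 420 min were quenched in cold CH3CN with 200 nM warfarin internal standard and centrifuged. Supernatant was quantified by LC-MS/MS (MRM). Internal-standard-normalised response was plotted over time. Run in triplicate.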
# [3] = In vitro mouse liver microsomes; type: in vitro ADME; conditions: 5 μM compound, mean of three determinations
# Method in brief: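 Test compound at 5 µM (0.1% DMSO) was preincubated 15 min with 1.25 mg/mL mouse liver microsomes in 100 mM Tris-HCl pH 7.4. At time zero, NADP 1 mM, G6P 20 mM, MgCl2 2 mM and G6P dehydrogenase 2 Units were added; shaken at 37 °C. Samples at 0–60 min were quenched in acetonitrile with warfarin internal standard and analysed by LC-MS/MS (MRM). A no-cofactor control was sampled at the end.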
# [4] = Aqueous kinetic solubility assay; type: physicochemical; conditions: Phosphate buffered saline, pH 7.4, single determination
# Method in brief: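 Test compound from a 10 mM DMSO stock was added to PBS pH 7.4 at a target 250 µM (2.5% DMSO final). Shaken 24 h at 25 °C, then centrifuged. Supernatant was analysed by UPLC/MS with UV at 215 nm. Solubility = peak-area ratio against a 250 µM reference in 1:1 CH3CN-H2O × reference concentration × dilution factor.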
# human FAAH-1 = biological target: T2, human FAAH-1 (Homo sapiens, UniProt O00519); test: In vitro human FAAH fluorescent assay; type: biochemical; conditions: h-FAAH-1 vs r-FAAH
# T2 sequence (O00519 1-579): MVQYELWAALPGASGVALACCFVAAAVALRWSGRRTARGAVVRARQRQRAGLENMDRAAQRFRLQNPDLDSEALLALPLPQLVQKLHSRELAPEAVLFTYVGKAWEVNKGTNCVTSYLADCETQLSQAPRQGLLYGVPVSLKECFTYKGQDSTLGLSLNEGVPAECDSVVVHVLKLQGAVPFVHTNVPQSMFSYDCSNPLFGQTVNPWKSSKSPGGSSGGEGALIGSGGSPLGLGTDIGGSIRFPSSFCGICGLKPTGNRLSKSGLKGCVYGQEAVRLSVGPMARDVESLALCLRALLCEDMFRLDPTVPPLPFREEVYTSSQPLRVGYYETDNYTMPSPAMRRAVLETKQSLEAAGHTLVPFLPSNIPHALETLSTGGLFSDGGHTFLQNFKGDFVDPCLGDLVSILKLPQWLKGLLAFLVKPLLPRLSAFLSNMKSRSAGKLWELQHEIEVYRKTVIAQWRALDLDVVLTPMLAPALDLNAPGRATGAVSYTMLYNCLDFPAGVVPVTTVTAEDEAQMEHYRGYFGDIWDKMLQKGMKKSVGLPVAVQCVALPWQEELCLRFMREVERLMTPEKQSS
# purified rat MGL = biological target: T3, purified rat MGL (Rattus norvegicus, UniProt Q8R431); test: MGL activity assay; type: biochemical; conditions: tested at concentrations up to 100 μM (Figure S1)
# T3 sequence (Q8R431 1-303): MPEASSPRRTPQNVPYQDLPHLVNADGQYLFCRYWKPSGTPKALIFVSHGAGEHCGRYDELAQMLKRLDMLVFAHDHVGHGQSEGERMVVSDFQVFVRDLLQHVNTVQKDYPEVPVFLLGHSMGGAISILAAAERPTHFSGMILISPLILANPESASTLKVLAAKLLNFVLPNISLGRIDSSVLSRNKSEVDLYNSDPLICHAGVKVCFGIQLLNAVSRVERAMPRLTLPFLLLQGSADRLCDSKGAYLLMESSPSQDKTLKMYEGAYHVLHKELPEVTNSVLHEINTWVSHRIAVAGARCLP
SMILES,IC50 [1] [nM],Plasma half-life [2] [min],MLM Stab. half-life [3] [min],Kinetic sol. [4] [µM],Higher potency on h-FAAH-1 with respect to r-FAAH (human FAAH-1) [fold],Inhibition of MGL activity (purified rat MGL)
"O=C(NC1CCCCC1)Oc1cccc(-c2ccccc2)c1 [Compound 1a, URB524, reference compound]",5.7 ± 1.2,62 ± 19,<5,6,,
"COc1cc(Cn2cc(COC(=O)NC3CCCCC3)nn2)cc(OC)c1 [Compound 27, [1-[(3,5-dimethoxyphenyl)methyl]triazol-4-yl]methyl N-cyclohexylcarbamate]",10.5 ± 2.9,,5,18,3,None of the compounds inhibited MGL activity
"COc1cccc(Cn2cc(CNC(=O)OCc3cn(Cc4cccc(OC)c4)nn3)nn2)c1 [Compound 34b, [1-[(3-methoxyphenyl)methyl]triazol-4-yl]methyl N-[[1-[(3-methoxyphenyl)methyl]triazol-4-yl]methyl]carbamate]",3.9 ± 0.7,,6,174,,None of the compounds inhibited MGL activity
"COc1ccc(Cn2cc(CNC(=O)OCc3cn(Cc4cccc(OC)c4)nn3)nn2)cc1 [Compound 40, [1-[(3-methoxyphenyl)methyl]triazol-4-yl]methyl N-[[1-[(4-methoxyphenyl)methyl]triazol-4-yl]methyl]carbamate]",5.8 ± 0.6,,8,152,,None of the compounds inhibited MGL activity
